Experimental data reported in article PMC11827156 (Malaria Journal, 2025).
Like-named read-outs stand apart in the source and are kept apart here.

Legend:
Format in all cases: cell-based, Plasmodium falciparum
P. falciparum 3D7 [1] = conditions: 72 h; for IC50: asynchronous culture, 0.0019–2 µM, ± standard error of the mean; for reduction of P. falciparum parasitaemia by 50%: at the concentrations tested (0.0019–2 µM)
P. falciparum 3D7 [2] = assay: Competition of TCAMS compounds; conditions: for effect on the increase in parasitaemia promoted by melatonin: 2.5 nM compound with 100 nM melatonin; for effect on the increase in parasitaemia promoted by melatonin / effect on the increase in parasitaemia promoted by serotonin: 48 h; for effect on the increase in parasitaemia promoted by serotonin: 2.5 nM compound with 250 nM serotonin; for classification on the serotonin/melatonin pathway in the parasite: from effects in presence and absence of serotonin or melatonin
Outline: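 Asynchronous P. falciparum 3D7 cultures (1% parasitaemia, 2% haematocrit) were given 2.5 nM test compound with or without 250 nM serotonin or 100 nM melatonin. Incubation was 48 h at 37 °C under mixed gas, with a DMSO solvent control. Cells were stained with SYBR Green-I (1:10,000) and MitoTracker Deep Red (50 nM) for 20 min at 37 °C, then parasitaemia was read by flow cytometry. Survival is relative to solvent; triplicate, 3 independent experiments.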

P. falciparum 3D7 [3] = conditions: 48 h; for effect on parasitaemia compared with the control: 2.5 nM compound alone
[4] = read-out: IC50 (nM) 3D7, Table 1
[5] = Plasmodium falciparum, 3D7, 72 h, read-out: IC50 (nM) 3D7, Table 1

Compound: COc1ccc(C2CC(=O)C3=C(C2)NC(C)=C(C(=O)OC(C)C)C3c2cccc(O)c2)cc1OC (centres unmarked) [TCMDC-125636, COc1ccc(cc1OC)C1CC(= O)C2 = C(C1)NC(C) = C(C2c1cccc(O)c1)C(= O)OC(C)C]
- IC50 (P. falciparum 3D7 [1]; [4]): 80.2 ± 18.9 nM

Compound: CCN(CCNc1nc(NCCc2cnc[nH]2)nc(N(CCC#N)Cc2ccccc2)n1)c1cccc(C)c1 [TCMDC-139258, CCN(CCNc1nc(NCCc2cnc[nH]2)nc(n1)N(CCC#N)Cc1ccccc1)c1cccc(C)c1]
- IC50 (P. falciparum 3D7 [1]; [5]): 216 ± 15.4 nM

Compound: CC[C@H](NC(=O)c1c(CC2CCN(CC(C)=O)CC2)c(-c2ccccc2)nc2ccccc12)c1ccccc1 [TCMDC-141946, CC[C@H](NC(= O)c1c(CC2CCN(CC(C) = O)CC2)c(nc2ccccc12)-c1ccccc1)c1ccccc1]
- IC50 (P. falciparum 3D7 [1]; [4]): 215 ± 27.9 nM

Compound: COc1cc(C)nc2ccc(NC(=O)c3ccc(C(=O)Nc4ccc5nc(C)cc(OC)c5c4)cc3)cc12 [TCMDC-139502, COc1cc(C)nc2ccc(NC(= O)c3ccc(cc3)C(= O)Nc3ccc4nc(C)cc(OC)c4c3)cc12]
- IC50 (P. falciparum 3D7 [1]; [4]): 98.2 ± 25.1 nM

Compound: O=C(/C=C/c1ccc(Cl)c(Cl)c1)Nc1cccc(CN2CCC(c3c[nH]c4ccc(O)cc34)CC2)c1 [TCMDC-139634, Oc1ccc2[nH]cc(C3CCN(Cc4cccc(NC(= O)\C = C\c5ccc(Cl)c(Cl)c5)c4)CC3)c2c1]
- effect on the increase in parasitaemia promoted by melatonin (P. falciparum 3D7 [2]): could inhibit the increase in parasitaemia promoted by melatonin thoroughly
- effect on the increase in parasitaemia promoted by serotonin (P. falciparum 3D7 [2]): able to inhibit the increase in parasitaemia
- classification on the serotonin/melatonin pathway in the parasite (P. falciparum 3D7 [2]): potential partial agonists of this pathway in the parasite
- IC50 (P. falciparum 3D7 [1]; [4]): 346 ± 47.5 nM
- effect on parasitaemia compared with the control (P. falciparum 3D7 [3]): induced a significant increase in parasitaemia

Compound: Cn1nccc1C(=O)NCCNCc1ccc(-c2ccc(-c3nc4cc(C(F)(F)F)ccc4[nH]3)s2)cc1 [TCMDC-133018, OC(= O)C(F)(F)F.Cn1nccc1C(= O)NCCNCc1ccc(cc1)-c1ccc(s1)-c1nc2cc(ccc2[nH]1)C(F)(F)F]
- IC50 (P. falciparum 3D7 [1]; [4]): 284 ± 125 nM

Compound: Clc1ccc2nccc(N3CCC(CN4CCC(c5c[nH]c6ccccc56)CC4)CC3)c2c1 [TCMDC-134281, OC(= O)C(F)(F)F.Clc1ccc2nccc(N3CCC(CN4CCC(CC4)c4c[nH]c5ccccc45)CC3)c2c1]
- IC50 (P. falciparum 3D7 [1]; [4]): 72.9 ± 10 nM

Compound: CCOc1ccc(C(=O)N2CCOC(CCN3CCC(c4ccccc4)CC3)(c3ccc(Cl)c(Cl)c3)C2)cc1 (centres unmarked) [TCMDC-135344, CCOc1ccc(cc1)C(= O)N1CCOC(CCN2CCC(CC2)c2ccccc2)(C1)c1ccc(Cl)c(Cl)c1]
- IC50 (P. falciparum 3D7 [1]; [4]): 462 ± 185 nM

Compound: CS(=O)(=O)Nc1ccc2[nH]cc(C3CCN(CC4CCN(C(=O)/C=C/c5ccc(Cl)c(Cl)c5)CC4)CC3)c2c1 [TCMDC-139813, CS(= O)(= O)Nc1ccc2[nH]cc(C3CCN(CC4CCN(CC4)C(= O)\C = C\c4ccc(Cl)c(Cl)c4)CC3)c2c1]
- effect on the increase in parasitaemia promoted by melatonin (P. falciparum 3D7 [2]): able to inhibit the increase in parasitaemia partially
- effect on the increase in parasitaemia promoted by serotonin (P. falciparum 3D7 [2]): partially inhibited the increase in parasitaemia promoted by serotonin
- IC50 (P. falciparum 3D7 [1]; [4]): 116 ± 49.1 nM
- effect on parasitaemia compared with the control (P. falciparum 3D7 [3]): did not significantly affect parasitaemia compared with the control

Compound: COc1cc2nc(NCCc3ccccc3)nc(NCCCc3ccccc3)c2cc1OC [TCMDC-135301, COc1cc2nc(NCCc3ccccc3)nc(NCCCc3ccccc3)c2cc1OC]
- effect on the increase in parasitaemia promoted by melatonin (P. falciparum 3D7 [2]): able to inhibit the increase in parasitaemia partially
- effect on the increase in parasitaemia promoted by serotonin (P. falciparum 3D7 [2]): unable to prevent the effect of the neurotransmitter on P. falciparum parasitaemia
- IC50 (P. falciparum 3D7 [1]; [5]): 434 ± 81.2 nM
- effect on parasitaemia compared with the control (P. falciparum 3D7 [3]): induced a significant increase in parasitaemia
- increase in parasitaemia (P. falciparum 3D7 [3]; 2.5 nM): 9.69%

Compound: COc1cc(NC(=O)N2CCOC(CCN3CCC4(CCc5ccccc54)CC3)(c3ccc(Cl)c(Cl)c3)C2)cc(OC)c1OC (centres unmarked) [TCMDC-135346, COc1cc(NC(= O)N2CCOC(CCN3CCC4(CCc5ccccc45)CC3)(C2)c2ccc(Cl)c(Cl)c2)cc(OC)c1OC]
- IC50 (P. falciparum 3D7 [1]; [4]): 75.5 ± 18.2 nM

Compound: COc1cc2nc(NCCc3ccccc3)nc(N(C)Cc3ccccc3)c2cc1OC [TCMDC-135385, COc1cc2nc(NCCc3ccccc3)nc(N(C)Cc3ccccc3)c2cc1OC]
- effect on the increase in parasitaemia promoted by melatonin (P. falciparum 3D7 [2]): unable to block their effects on the erythrocyte cycle
- effect on the increase in parasitaemia promoted by serotonin (P. falciparum 3D7 [2]): unable to prevent the effect of the neurotransmitter on P. falciparum parasitaemia
- IC50 (P. falciparum 3D7 [1]; [5]): 1210 ± 315 nM
- effect on parasitaemia compared with the control (P. falciparum 3D7 [3]): induced a significant increase in parasitaemia

Compound: Fc1ccc2[nH]c(-c3cccc(-c4ccc(CN5CCN(c6ccncc6)CC5)cc4)c3)nc2c1 [TCMDC-132918, OC(= O)C(F)(F)F.Fc1ccc2[nH]c(nc2c1)-c1cccc(c1)-c1ccc(CN2CCN(CC2)c2ccncc2)cc1]
- IC50 (P. falciparum 3D7 [1]; [4]): 68.4 ± 6.93 nM

Compound: COc1cc(NC(=O)N2CCOC(CCN3CCC4(CCc5ccccc54)CC3)(c3ccc(Cl)c(Cl)c3)C2)cc(OC)c1 (centres unmarked) [TCMDC-135338, COc1cc(NC(= O)N2CCOC(CCN3CCC4(CCc5ccccc45)CC3)(C2)c2ccc(Cl)c(Cl)c2)cc(OC)c1]
- IC50 (P. falciparum 3D7 [1]; [4]): 442 ± 78.8 nM

Compound: O=C(NC1CCC(CN2CCC(c3c[nH]c4ccccc34)CC2)CC1)c1cc(-c2ccc(F)cc2F)ccc1O (centres unmarked) [TCMDC-139894, Oc1ccc(cc1C(= O)NC1CCC(CN2CCC(CC2)c2c[nH]c3ccccc23)CC1)-c1ccc(F)cc1F]
- reduction of P. falciparum parasitaemia by 50% (P. falciparum 3D7 [1]): could not reduce P. falciparum parasitaemia by 50%

Compound: COc1cc2nc(NCCc3ccccc3)nc(NCc3cnn(C)c3C)c2cc1OC [TCMDC-135459, COc1cc2nc(NCCc3ccccc3)nc(NCc3cnn(C)c3C)c2cc1OC]
- effect on the increase in parasitaemia promoted by melatonin (P. falciparum 3D7 [2]): unable to block their effects on the erythrocyte cycle
- effect on the increase in parasitaemia promoted by serotonin (P. falciparum 3D7 [2]): unable to prevent the effect of the neurotransmitter on P. falciparum parasitaemia
- IC50 (P. falciparum 3D7 [1]; [5]): 287 ± 24.2 nM
- effect on parasitaemia compared with the control (P. falciparum 3D7 [3]): induced a significant increase in parasitaemia

Compound: Brc1ccc(Nc2nc(NCc3ccccc3)c3ccccc3n2)cc1 [TCMDC-124574, Brc1ccc(Nc2nc(NCc3ccccc3)c3ccccc3n2)cc1]
- IC50 (P. falciparum 3D7 [1]; [5]): 619 ± 213 nM

Compound: O=C(c1ccc(F)cc1)N1CCOC(CCN2CCC(c3ccccc3)CC2)(c2ccc(Cl)c(Cl)c2)C1 (centres unmarked) [TCMDC-135334, Fc1ccc(cc1)C(= O)N1CCOC(CCN2CCC(CC2)c2ccccc2)(C1)c1ccc(Cl)c(Cl)c1]
- reduction of P. falciparum parasitaemia by 50% (P. falciparum 3D7 [1]): could not reduce P. falciparum parasitaemia by 50%

Compound: Cc1cc(NC(=O)NCCN2CCC(NC(=O)c3ccc(Cl)cc3)CC2)c2ccccc2n1 [TCMDC-136171, Cc1cc(NC(= O)NCCN2CCC(CC2)NC(= O)c2ccc(Cl)cc2)c2ccccc2n1]
- IC50 (P. falciparum 3D7 [1]; [4]): 110 ± 46.2 nM

Compound: CCCCCC(C)C(C)c1cc(O)c2c(c1)OC(C)(C)CC2(O)c1ccnn1C (centres unmarked) [TCMDC-131795, CCCCCC(C)C(C)c1cc(O)c2c(OC(C)(C)CC2(O)c2ccnn2C)c1]
- IC50 (P. falciparum 3D7 [1]; [5]): 909 ± 65.1 nM

Compound: COc1cc2nc(NCCc3ccccc3)nc(NCc3cc(C)no3)c2cc1OC [TCMDC-135435, COc1cc2nc(NCCc3ccccc3)nc(NCc3cc(C)no3)c2cc1OC]
- effect on the increase in parasitaemia promoted by melatonin (P. falciparum 3D7 [2]): able to inhibit the increase in parasitaemia partially
- effect on the increase in parasitaemia promoted by serotonin (P. falciparum 3D7 [2]): unable to prevent the effect of the neurotransmitter on P. falciparum parasitaemia
- IC50 (P. falciparum 3D7 [1]; [5]): 734 ± 162 nM
- effect on parasitaemia compared with the control (P. falciparum 3D7 [3]): did not significantly affect parasitaemia compared with the control

Compound: NCCc1c[nH]c2ccc(O)cc12 [Serotonin, serotonin, reference compound]
- increase of P. falciparum parasitaemia compared with the control (P. falciparum 3D7 [3]; 250 nM): 11.86%

Compound: O=C(Nc1ccccc1)N(Cc1cccc(-c2cccc(CNCc3ccc4c(c3)OCO4)c2)c1)C1CCN(Cc2ccccc2)CC1 [TCMDC-140590, OC(= O)C(F)(F)F.O = C(Nc1ccccc1)N(Cc1cccc(c1)c1cccc(CNCc2ccc3OCOc3c2)c1)C1CCN(Cc2ccccc2)CC1]
- IC50 (P. falciparum 3D7 [1]; [4]): 285 ± 144 nM

Compound: O=c1c(NCCCN(Cc2ccc(F)cc2)c2ccccn2)c(NCc2ccncc2)c1=O [TCMDC-142310, Fc1ccc(CN(CCCNc2c(NCc3ccncc3)c(= O)c2 = O)c2ccccn2)cc1]
- effect on the increase in parasitaemia promoted by melatonin (P. falciparum 3D7 [2]): able to inhibit the increase in parasitaemia partially
- effect on the increase in parasitaemia promoted by serotonin (P. falciparum 3D7 [2]): able to inhibit the increase in parasitaemia
- classification on the serotonin/melatonin pathway in the parasite (P. falciparum 3D7 [2]): potential partial agonists of this pathway in the parasite
- IC50 (P. falciparum 3D7 [1]; [4]): 100 ± 23.6 nM
- effect on parasitaemia compared with the control (P. falciparum 3D7 [3]): induced a significant increase in parasitaemia

Compound: COc1ccc(CN2C(=S)N(Cc3ccccc3)C(=O)C2CC(=O)Nc2ccccc2)cc1OC (centres unmarked) [TCMDC-123874, COc1ccc(CN2C(CC(= O)Nc3ccccc3)C(= O)N(Cc3ccccc3)C2 = S)cc1OC]
- IC50 (P. falciparum 3D7 [1]; [4]): 759 ± 131 nM

Compound: COc1ccc2ncc(F)c([C@H](O)CN3CCC(NCc4ccc5c(c4)NC(=O)CO5)CC3)c2c1 [TCMDC-135829, Cl.COc1ccc2ncc(F)c([C@H](O)CN3CCC(CC3)NCc3ccc4OCC(= O)Nc4c3)c2c1]
- IC50 (P. falciparum 3D7 [1]; [4]): 336 ± 176 nM

Compound: O=C1CCCN1CCCNCc1ccc(-c2ccc(-c3nc4cc(C(F)(F)F)ccc4[nH]3)s2)cc1 [TCMDC-132764, OC(= O)C(F)(F)F.FC(F)(F)c1ccc2[nH]c(nc2c1)-c1ccc(s1)-c1ccc(CNCCCN2CCCC2 = O)cc1]
- IC50 (P. falciparum 3D7 [1]; [4]): 259 ± 49.4 nM

Compound: COc1ccc2[nH]cc(CCNC(C)=O)c2c1 [Melatonin, melatonin, reference compound]
- increase of P. falciparum parasitaemia compared with the control (P. falciparum 3D7 [3]; 100 nM): 15.05%

Compound: COc1ccc(NC(=O)[C@H](CC(C)C)Nc2cc(C)nc(NCCc3ccccc3)n2)cc1 [TCMDC-134778, OC(= O)C(F)(F)F.COc1ccc(NC(= O)[C@H](CC(C)C)Nc2cc(C)nc(NCCc3ccccc3)n2)cc1]
- IC50 (P. falciparum 3D7 [1]; [4]): 497 ± 99.5 nM
